# In paper PMC9066373 (Journal for Immunotherapy of Cancer, 2022):
# System: HHD-DR1 mice
# Assay: Immunization of HHD-DR1 mice, IFN-γ ELISPOT of splenocytes
# Format: in vivo
# Details: HHD-DR1 mice n=4, poly(I:C), in words
# How it was run: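 HHD-DR1 transgenic mice (human HLA-A*02.01 and HLA-DRB1*01; n=4/group) received a CD8 neoantigen peptide with poly(I:C), combined with a CD4 neoantigen peptide, anti-CD40 or both. Adjuvants were given at 50 µg/mouse. Class I peptide was injected s.c.; class II peptide i.v., boosted 1 week later. Spleens were taken 7 days after the last dose. Splenocytes (8×10⁵/well) were peptide-stimulated (10–0.01 µM) for 24 h and read by IFN-γ ELISPOT, no-peptide background subtracted.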
sequence,measurement,value
KYVYDFGVSV,Response against KYV when antiCD40 is added to KYV plus EVT,antiCD40 did not improve responses
